HUVEC inhibit – human endothelial cell proliferation inhibition; HUVEC proliferation, CellTiter-Glo luminescence, 72 h; hits give low values; AID 648; 1.1% of 86,000 active; viability, % at 10 µM (by protocol);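 active = viability at or below 30%; inactive = viability above 30%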;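 also: 100% = median luminescence of DMSO-only cell control wells on each plate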
H69AR growth 86K – growth inhibitors of human H69AR lung tumor cells; H69AR lung tumor viability, ATP luminescence, 72 h; hits give low values; viability, % at 10 µM; 6% of 85,000 active;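 active = viability at or below 40%; inactive = viability above 40%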;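 also: multidrug resistant small cell line overexpressing MRP-1 efflux transporter; 100% = mean luminescence of untreated control wells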
HCT116 bCat-KO – beta-catenin-lacking colon tumor cell growth suppression. HCT116 beta-catenin knockout viability, CellTiter-Glo, 60 h; hits give low values. viability, % at 10 µM. 1.5% of 140,000 active;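 active = viability at or under a set limit, the compound median less 4 SD, cut at about 6% in these data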;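 also: 0% = Hyamine 1622 control at 20 µM and 100% = untreated cell control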
Fibroblast inh – blocks proliferation of human lung fibroblasts; LL 47 human lung fibroblast viability, ATP luminescence; hits give low values; viability, % at 10 µM; 1.1% of 85,000 active; AID 719;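 active = viability at or below 50% in the single dose screen; inactive = viability above 50%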;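 also: compound exposure lasted 72 h before the ATP readout; 100% = median luminescence of untreated cell-only wells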
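test system = LL 47 human lung fibroblasts | amount = 1,150 fibroblasts seeded per well | medium = 15% FBS in IMEM | times = overnight cell rest, 72 h compound treatment at 37 °C | measured by = CellTiter-Glo luminescence measuring cellular ATP | read-out = viability percentage against median untreated-cell control | benchmarks = cell-only wells, no compound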
PTEN del growth – suppresses growth of cells with PTEN deletion; HCT116 PTEN-null viability, CellTiter-Glo, 60 h; hits give low values; viability, % at 10 µM; AID 827; 1.2% of 140,000 active;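 active = viability at or below a set limit, 4 SD under the median of all tested compounds, cut at about 3.7% in these data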;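 also: PTEN knockout HCT116 line with beta catenin targeted HCT116 as companion control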
Active calls of the source: *. The sample as a whole holds a higher share of hits than the screen did.

Screening O=S(=O)(/C=C/c1ccccc1)n1cnc2ccccc21 returned HUVEC inhibit 84, H69AR growth 86K 20*, HCT116 bCat-KO 98, Fibroblast inh 68 and PTEN del growth 107.
For COc1cc(C(=O)NNC2=NC(C)(C)Cc3cc(C)c(C)cc32)cc(OC)c1OC the results were HCT116 bCat-KO 95 and PTEN del growth 99.
For Cc1sc2nc(SCC(=O)NCc3ccco3)n(CCc3ccccc3)c(=O)c2c1C the results were HUVEC inhibit 60, H69AR growth 86K 22*, HCT116 bCat-KO 93, Fibroblast inh 47* and PTEN del growth 101.
`N#Cc1cc(C(=O)c2ccccc2OCC(=O)Nc2ccccc2Cl)cn(C2CCCCC2)c1=O` gave HCT116 bCat-KO 75 and PTEN del growth 75.
For Cc1cc(C)c[n+](C2=C([O-])c3ccccc3C(=O)/C2=N\S(=O)(=O)c2cccs2)c1 the results were HCT116 bCat-KO 33 and PTEN del growth 41.
`COC(=O)c1ccc(NC(=O)c2ccc3c(c2)OCO3)cc1` gave HUVEC inhibit 90, H69AR growth 86K 79, HCT116 bCat-KO 81, Fibroblast inh 95 and PTEN del growth 87.
CCOc1ccc2nc(SCC(=O)N3CCCCCC3)c(C#N)cc2c1 was read as HUVEC inhibit 91, H69AR growth 86K 38*, HCT116 bCat-KO 95 and PTEN del growth 88.
`Cc1ccc(OCCN2C(=O)NC3(CCc4ccccc4C3)C2=O)cc1` (configuration not stated) gave HCT116 bCat-KO 91 and PTEN del growth 92.
COc1ccc(NC(=O)c2cccc(-n3c(C)ccc3C)c2)c(OC)c1 was read as HCT116 bCat-KO 14 and PTEN del growth 12.
CN(c1cccc(Cl)c1)S(=O)(=O)c1cccc(C(=O)NC2=NCCS2)c1 was read as HUVEC inhibit 89, H69AR growth 86K 40*, HCT116 bCat-KO 46, Fibroblast inh 100 and PTEN del growth 44.
`O=C(N/N=C/c1ccccn1)c1ccc(Br)cc1` gave HCT116 bCat-KO 3.6* and PTEN del growth 3.6*.
`CCOc1cc(/C=N/NC(=O)CCCC(=O)NC2CCCCC2)ccc1O` gave HCT116 bCat-KO 93 and PTEN del growth 98.
Cc1ccc(NC(=O)c2ccc(-c3nn(C)c(=O)c4ccccc34)cc2)c(C)c1 was read as HUVEC inhibit 100, H69AR growth 86K 77, HCT116 bCat-KO 77, Fibroblast inh 97 and PTEN del growth 76.
For CCN(CC(O)Cn1c2ccccc2c2ccccc21)S(=O)(=O)c1ccc(C)cc1 (configuration not stated) the results were HUVEC inhibit 27*, H69AR growth 86K 27*, HCT116 bCat-KO 75, Fibroblast inh 102 and PTEN del growth 58.
For Cn1c(=O)c2c(nc(Oc3ccc4c(c3)OCO4)n2Cc2ccc(Cl)cc2)n(C)c1=O the results were HUVEC inhibit 12*, H69AR growth 86K 12*, HCT116 bCat-KO 100 and PTEN del growth 69.
CC(=O)c1cc2c(cc1NS(=O)(=O)c1ccc(C)cc1)OCCO2 was read as HUVEC inhibit 60, H69AR growth 86K 18*, HCT116 bCat-KO 58, Fibroblast inh 81 and PTEN del growth 48.
O=C(Oc1ccc2[nH]cc(CCN3C(=O)c4ccccc4C3=O)c2c1)c1ccco1 was read as HUVEC inhibit 98, H69AR growth 86K 99, HCT116 bCat-KO 94, Fibroblast inh 106 and PTEN del growth 112.
c1ccc(-c2nc(N3CCCCCC3)c3ccccc3n2)nc1 was read as HUVEC inhibit 58, H69AR growth 86K 7.6*, HCT116 bCat-KO 3.8*, Fibroblast inh 37* and PTEN del growth 3.4*.
For O=C1c2cccc3cccc(c23)C(=O)N1CCN1CCN(CC(O)COc2ccc3ccccc3c2)CC1 (configuration not stated) the results were HCT116 bCat-KO 1.5* and PTEN del growth 1.2*.
Screening CCCn1c(N2CCN(C(=O)N3CCCCC3)CC2)nc2ccccc21 returned HUVEC inhibit 114, H69AR growth 86K 83, HCT116 bCat-KO 95, Fibroblast inh 102 and PTEN del growth 98.
`Cc1ccc(Cn2nnnc2CN2CCC(c3nc4ccc(Cl)cc4[nH]3)CC2)cc1` gave HCT116 bCat-KO 23 and PTEN del growth 14.
COc1cc(C#CC#CCN2CCCCC2)ccc1O was read as HUVEC inhibit 98, H69AR growth 86K 3.6*, HCT116 bCat-KO 70, Fibroblast inh 94 and PTEN del growth 75.
Screening CCCc1nc(SCC(=O)Nc2cc(C)on2)c2ccccc2n1 returned HUVEC inhibit 84, H69AR growth 86K 32*, HCT116 bCat-KO 80, Fibroblast inh 84 and PTEN del growth 73.
`Cc1cccc(-n2nnnc2SC(C)C(=O)NCCC2=CCCCC2)c1` (configuration not stated) gave HUVEC inhibit 103, H69AR growth 86K 35*, HCT116 bCat-KO 72, Fibroblast inh 95 and PTEN del growth 84.
CCCCC(CC)Cn1c(O)c(/C=C2\C=NN=C2c2ccccc2)sc1=S (configuration not stated) was read as HCT116 bCat-KO 2.1* and PTEN del growth 1.6*.
For CC1CCCC(C)N1CC(C)(C)NS(=O)(=O)c1ccc(Cl)cc1 (configuration not stated) the results were HCT116 bCat-KO 93 and PTEN del growth 99.
For Cc1cc(O)c(C2=Nc3ccccc3SC(c3ccc(Cl)cc3)C2)c(=O)o1 (configuration not stated) the results were HCT116 bCat-KO 40 and PTEN del growth 30.
For O=C(/C=C/c1ccc(Cl)cc1)NC(=S)Nc1ccc(NC(=O)c2ccco2)cc1 the results were HCT116 bCat-KO 17 and PTEN del growth 13.
Screening O=C1C=CC(O)(c2cc(=O)c3c(O)cc(O)cc3o2)C=C1 returned HCT116 bCat-KO 1.1* and PTEN del growth 1.3*.
Screening Cc1cc(C)c(C(=O)CSc2nnc(-c3ccccc3Br)o2)cc1C returned HUVEC inhibit 62, H69AR growth 86K 72, HCT116 bCat-KO 93, Fibroblast inh 94 and PTEN del growth 91.
Screening COc1ccc(Br)cc1C(=O)Nc1ccc(NC(=O)c2ccco2)cc1 returned HUVEC inhibit 100, H69AR growth 86K 65, HCT116 bCat-KO 94, Fibroblast inh 99 and PTEN del growth 110.
For COc1ccc(NC(=O)c2cccnc2Sc2ccccc2)c(OC)c1 the results were HCT116 bCat-KO 105 and PTEN del growth 103.
For CC(C)c1nc(SCC(=O)N2CCCc3ccccc32)c2c(=O)n(C)c(=O)n(C)c2n1 the results were HUVEC inhibit 57, H69AR growth 86K 14*, HCT116 bCat-KO 11, Fibroblast inh 84 and PTEN del growth 9.
For Cc1ccc(Nc2nc(N)nc(CN3CCN(Cc4ccc5c(c4)OCO5)CC3)n2)cc1Cl the results were HUVEC inhibit 66, H69AR growth 86K 14*, HCT116 bCat-KO 0.9*, Fibroblast inh 85 and PTEN del growth 1.5*.
Screening Cc1cc(C)n(CCc2nc3c4ccccc4nc(SCc4ccc(C#N)cc4)n3n2)n1 returned HUVEC inhibit 77, H69AR growth 86K 86 and Fibroblast inh 113.
